Assays:
[1] = tested on: Human immunodeficiency virus; test: Inhibition of HIV reverse transcriptase at 100 ug/ml after 1 hr by ELISA relative to control
Outline: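 Kit ELISA for HIV RT. Template/primer, biotin- and DIG-labelled dNTPs and RT enzyme in lysis buffer incubated 1 h at 37 °C. Product captured on streptavidin, detected with anti-DIG-peroxidase and ABTS substrate, and read at 405 nm. Percent inhibition calculated against a no-inhibitor sample.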

[2] = tested on: Human immunodeficiency virus 1; test: Antiviral activity against X4 tropic Human immunodeficiency virus 1 UG070 subtype D infected in human TZM-bl cells assessed as reduction in virus-induced cytopathic effect after 48 hrs by luminescence assay; format: functional, organism-based; conditions: Human immunodeficiency virus 1, UG070 subtype D, TZM-bl, 48 h; read-out: EC50
Outline: (§1)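 TZM-bl cells (HeLa-derived; CD4, CXCR4, CCR5; LTR-driven luciferase) seeded 1×10^4/well, left overnight at 37 °C, 5% CO2, then infected with 400 TCID50 virus for 2 h. Serial compound dilutions added in duplicate, only at levels giving >50% viability. […] Mean of two independent assays; nevirapine as positive control.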

[3] = tested on: Human immunodeficiency virus 1; test: Antiviral activity against R5 tropic Human immunodeficiency virus 1 VB59 subtype C infected in human TZM-bl cells assessed as reduction in virus-induced cytopathic effect after 48 hrs by luminescence assay; format: functional, organism-based; conditions: Human immunodeficiency virus 1, VB59 subtype C, TZM-bl, 48 h; read-out: EC50; outline: as §1
[4] = Selectivity index, ratio of CC50 for human TZM-bl cells to EC50 for X4 tropic Human immunodeficiency virus 1 UG070 subtype D; format: toxicity, cell-based; conditions: read-out: Ratio CC50/EC50
[5] = Selectivity index, ratio of CC50 for human TZM-bl cells to EC50 for R5 tropic Human immunodeficiency virus 1 VB59 subtype C; format: toxicity, cell-based; conditions: read-out: Ratio CC50/EC50
[6] = tested on: Human immunodeficiency virus 1; test: Antiviral activity against X4 tropic Human immunodeficiency virus 1 3B subtype B infected in human TZM-bl cells assessed as reduction in virus-induced cytopathic effect after 48 hrs by luminescence assay; format: functional, organism-based; conditions: Human immunodeficiency virus 1, 3B subtype B, TZM-bl, 48 h; read-out: EC50; outline: as §1
[7] = tested on: Human immunodeficiency virus 1; test: Antiviral activity against R5 tropic Human immunodeficiency virus 1 ADA5 subtype B infected in human TZM-bl cells assessed as reduction in virus-induced cytopathic effect after 48 hrs by luminescence assay; format: functional, organism-based; conditions: Human immunodeficiency virus 1, ADA5 subtype B, TZM-bl, 48 h; read-out: EC50; outline: as §1
[8] = Cytotoxicity against human TZM-bl cells after 48 hrs by MTT assay; format: cell-based
Outline: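 TZM-bl cells seeded 1×10^4/well and left overnight at 37 °C, 5% CO2. Medium then replaced with a two-fold dilution series of compound in quadruplicate. […] Mean of three independent assays.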

[9] = Selectivity index, ratio of CC50 for human TZM-bl cells to EC50 for X4 tropic Human immunodeficiency virus 1 3B subtype B; format: toxicity, cell-based; conditions: read-out: Ratio CC50/EC50
[10] = Selectivity index, ratio of CC50 for human TZM-bl cells to EC50 for R5 tropic Human immunodeficiency virus 1 ADA5 subtype B; format: toxicity, cell-based; conditions: read-out: Ratio CC50/EC50

SMILES | inhibition [1] [%] | EC50 [2] [µM] | EC50 [3] [µM] | selectivity ratio [4] | selectivity ratio [5] | EC50 [6] [µM] | EC50 [7] [µM] | CC50 at 48 h [8] [µM] | selectivity ratio [9] | selectivity ratio [10]
COc1cc(OC)nc(N2C(=O)CSC2c2c(Cl)cccc2[N+](=O)[O-])n1 (stereo not given) | 79.4 | 0.27 | 0.22 | 298 | 367 | 0.1 | 0.22 | 80.6 | 806 | 366
COc1cc(OC)nc(N2C(=O)CSC2c2c(F)cccc2F)n1 (stereo not given) | 82.9 | 0.53 | 0.48 | 144 | 161 | 0.25 | 0.31 | 77.5 | 310 | 250
N#Cc1ccc(NN2C(=O)CSC2c2c(F)cccc2Cl)cc1 (stereo not given) | 26.3 | 49.6 | 35 | 1.54 | 2.18 | 33.5 | 16.2 | 76.5 | 2.27 | 4.7
N#Cc1ccc(NN2C(=O)CSC2c2c(F)cccc2F)cc1 (stereo not given) | 34.5 | 56.9 | 48.9 | 0.74 | 0.86 | 42.6 | 26.6 | 42.2 | 1 | 1.58
O=C1CSC(c2c(F)cccc2F)N1Nc1ccccn1 (stereo not given) | 64.7 | 24.4 | 16.8 | 3.69 | 5.36 | 17.3 | 16.2 | 90.1 | 5.19 | 5.56
N#Cc1ccc(N2C(=O)CSC2c2c(Cl)cccc2Cl)nc1 (stereo not given) | 42 | 7.13 | < 7.13 | 8.4 | 8.4 | 20.5 | 4.62 | 60 | 2.92 | 13
COc1cccc(OC)c1C1SCC(=O)N1c1cc(C)c(Br)c(C)n1 (stereo not given) | 85.5 | 2.36 | 2.48 | 36.3 | 34.6 | 2.22 | 1.51 | 85.8 | 38.6 | 56.8
Cc1cc(C)nc(N2C(=O)CSC2c2ccc(C#N)cc2)c1 (stereo not given) | 37.9 | 51.1 | 46.5 | 2.9 | 3.18 | 40.4 | 26.4 | 148 | 3.66 | 5.62

Reference: ChEMBL document CHEMBL3286255, “Rational design and synthesis of novel thiazolidin-4-ones as non-nucleoside HIV-1 reverse transcriptase inhibitors” (Bioorg Med Chem, 2014)
